Measurements from ChEMBL document CHEMBL1122546, “A potent multisubstrate analogue inhibitor of human thymidylate synthetase” (J Med Chem, 1984).

Tests used:
Thymidylate synthase [1] = biological target: T1, Thymidylate synthase (Homo sapiens, UniProt P04818); assay: Inhibitory activity against human thymidylate synthase with variable concentration of N5, 10-CH2-H4PteGlu and fixed dUMP (100 uM)
Procedure, shortened: (§1)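 HeLa-S3 TS purified on methotrexate–Sephadex. Tritium release from [5-3H]dUMP with dUMP fixed at 100 μM and CH2-H4PteGlu varied, in 150 mM Tris-HCl pH 7.5 with DTT, NaF, formaldehyde, BSA and sucrose. Reactions ran at 37 °C for 60 min, were stopped with TCA, treated with charcoal, and the supernatant counted. Apparent Ki from replots of double-reciprocal slopes (competitive) or intercepts (noncompetitive) against inhibitor concentration.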

Thymidylate synthase [2] = biological target: T1, Thymidylate synthase; assay: Inhibitory activity against human thymidylate synthase with variable concentration of dUMP and fixed N5,10-CH2-H4PteGlu (200 uM)
[3] = Apparent Ki value for the inhibition of human thymidylate synthase in the presence of variable conc. of N5,10-CH2-H4PteGlu
Procedure, shortened: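 Thymidylate synthase purified from HeLa-S3 cells by methotrexate–Sephadex chromatography. Tritium-release assay, 37 °C for 60 min, at pH 7.5 (Tris-HCl) with DTT, NaF, formaldehyde, BSA and sucrose. dUMP (with [5-3H]dUMP, 10:1) fixed at 100 μM; CH2-H4PteGlu varied. Inhibitor tested at several concentrations. Lineweaver–Burk plots; slopes (competitive) or intercepts (noncompetitive) replotted against inhibitor concentration.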

[4] = Apparent Ki value for the inhibition of human thymidylate synthase in the presence of variable conc. of dUMP
Procedure, shortened: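 Enzyme is HeLa-S3 thymidylate synthase, purified on methotrexate–Sephadex. Tritium release from [5-3H]dUMP (10:1 with dUMP), with dUMP varied and CH2-H4PteGlu fixed at 200 μM. Tris-HCl pH 7.5 buffer with DTT, NaF, formaldehyde, BSA and sucrose; 37 °C, 60 min. Inhibitor at several concentrations; double-reciprocal slopes or intercepts replotted against inhibitor concentration.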

[5] = Apparent Ki value for the inhibition of human thymidylate synthase in the presence of variable conc. of N5,10-CH2-H4PteGlu; Ki/Km; procedure, shortened: as §1
[6] = Apparent Ki value for the inhibition of human thymidylate synthase in the presence of variable conc. of dUMP; Ki/Km
Thymidylate synthase [7] = biological target: T1, Thymidylate synthase; assay: Km of dUMP for human thymidylate synthase with variable concentration of dUMP and fixed N5,10-CH2-H4PteGlu (200 uM)

T1 sequence (P04818 whole entry): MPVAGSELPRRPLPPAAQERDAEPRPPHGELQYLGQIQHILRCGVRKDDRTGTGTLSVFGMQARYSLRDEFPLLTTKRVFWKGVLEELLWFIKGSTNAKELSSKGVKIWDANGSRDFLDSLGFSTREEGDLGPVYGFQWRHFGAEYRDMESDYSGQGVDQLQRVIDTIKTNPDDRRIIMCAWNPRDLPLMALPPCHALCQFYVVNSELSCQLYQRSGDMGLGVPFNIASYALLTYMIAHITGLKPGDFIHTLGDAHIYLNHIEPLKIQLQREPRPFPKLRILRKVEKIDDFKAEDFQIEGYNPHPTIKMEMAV

Nc1nc2c(c(=O)[nH]1)N(Cc1cn([C@H]3C[C@H](O)[C@@H](COP(O)O)O3)c(=O)[nH]c1=O)C(CNc1ccc(C(=O)NC(CCC(=O)O)C(=O)O)cc1)CC2 (some centres not stated)
Ki (Thymidylate synthase [1]): 0.25 µM | Ki (Thymidylate synthase [2]): 0.058 µM | Ratio [3]: 0.005 | Ratio [4]: 0.02

COP(=O)(O)OC[C@H]1O[C@@H](n2cc(CN3c4c(nc(N)[nH]c4=O)CCC3CNc3ccc(C(=O)NC(CCC(=O)O)C(=O)O)cc3)c(=O)[nH]c2=O)C[C@@H]1O (some centres not stated)
Ki (Thymidylate synthase [1]): 700 µM | Ki (Thymidylate synthase [2]): 120 µM | Ratio [5]: 14 | Ratio [6]: 40

O=c1ccn([C@H]2C[C@H](O)[C@@H](COP(=O)(O)O)O2)c(=O)[nH]1 [DEOXYURIDINE MONOPHOSPHATE]
Km (Thymidylate synthase [7]): 3 µM

CCOC(=O)CCC(NC(=O)c1ccc(N(CC2CCc3nc(N)nc(O)c3N2)N=O)cc1)C(=O)OCC (configuration not stated)
Ratio [3]: 3 | Ratio [4]: 80

Nc1nc2c(c(=O)[nH]1)N(Cc1cn([C@H]3C[C@H](O)[C@@H](CO)O3)c(=O)[nH]c1=O)C(CNc1ccc(C(=O)NC(CCC(=O)O)C(=O)O)cc1)CC2 (some centres not stated)
Ki (Thymidylate synthase [1]): 240 µM | Ki (Thymidylate synthase [2]): 150 µM | Ratio [5]: 4.8 | Ratio [6]: 50

CCOC(=O)CCC(NC(=O)c1ccc(N(CC2CCc3nc(N)[nH]c(=O)c3N2)N=O)cc1)C(=O)OCC (configuration not stated)
Ki (Thymidylate synthase [1]): 150 µM | Ki (Thymidylate synthase [2]): 240 µM
